# KCNK9 inh – human KCNK9 channel inhibition. Q9NPC2. HEK293 KCNK9, FluxOR thallium flux fluorescence; hits give low values. B-score at 10 µM. 310,000 tested, 1.2% active. AID 488922;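 active means ratio B-score over 3 SD below the library mean, with starting fluorescence within 5 SD of its mean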;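 further: negative B-score means less thallium flux so channel inhibition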
# Cl transport mod – modulates chloride dependent transport by human KCC2. Q9H2X9. KCC2 cells, thallium flux FluoZin-2 fluorescence. B-score of Tl+ flux slope (higher = more flux/activation; lower = inhibition) at 10 µM. 190,000 tested, 2.2% active. AID 1456;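 active means thallium flux slope and its plate-corrected score both differing from the plate sample mean at a set confidence after two filtering rounds, in either direction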;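 further: slope of fluorescence scaled to starting intensity during 10 to 20 s after thallium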
# hERG rescue – shields human hERG channel from block by proarrhythmic agents; Q12809; CHO-hERG, FluxOR thallium flux, dofetilide IC70 present; activation (rescue from dofetilide block), less the hit threshold, % at 10 µM; 310,000 tested, 0.51% active;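 active means activation above the mean of controls blocked by dofetilide plus 5 SD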;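 further: thallium influx through hERG after potassium depolarization seen as dye fluorescence rise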
# Target sequence (Q12809 whole entry, looked up): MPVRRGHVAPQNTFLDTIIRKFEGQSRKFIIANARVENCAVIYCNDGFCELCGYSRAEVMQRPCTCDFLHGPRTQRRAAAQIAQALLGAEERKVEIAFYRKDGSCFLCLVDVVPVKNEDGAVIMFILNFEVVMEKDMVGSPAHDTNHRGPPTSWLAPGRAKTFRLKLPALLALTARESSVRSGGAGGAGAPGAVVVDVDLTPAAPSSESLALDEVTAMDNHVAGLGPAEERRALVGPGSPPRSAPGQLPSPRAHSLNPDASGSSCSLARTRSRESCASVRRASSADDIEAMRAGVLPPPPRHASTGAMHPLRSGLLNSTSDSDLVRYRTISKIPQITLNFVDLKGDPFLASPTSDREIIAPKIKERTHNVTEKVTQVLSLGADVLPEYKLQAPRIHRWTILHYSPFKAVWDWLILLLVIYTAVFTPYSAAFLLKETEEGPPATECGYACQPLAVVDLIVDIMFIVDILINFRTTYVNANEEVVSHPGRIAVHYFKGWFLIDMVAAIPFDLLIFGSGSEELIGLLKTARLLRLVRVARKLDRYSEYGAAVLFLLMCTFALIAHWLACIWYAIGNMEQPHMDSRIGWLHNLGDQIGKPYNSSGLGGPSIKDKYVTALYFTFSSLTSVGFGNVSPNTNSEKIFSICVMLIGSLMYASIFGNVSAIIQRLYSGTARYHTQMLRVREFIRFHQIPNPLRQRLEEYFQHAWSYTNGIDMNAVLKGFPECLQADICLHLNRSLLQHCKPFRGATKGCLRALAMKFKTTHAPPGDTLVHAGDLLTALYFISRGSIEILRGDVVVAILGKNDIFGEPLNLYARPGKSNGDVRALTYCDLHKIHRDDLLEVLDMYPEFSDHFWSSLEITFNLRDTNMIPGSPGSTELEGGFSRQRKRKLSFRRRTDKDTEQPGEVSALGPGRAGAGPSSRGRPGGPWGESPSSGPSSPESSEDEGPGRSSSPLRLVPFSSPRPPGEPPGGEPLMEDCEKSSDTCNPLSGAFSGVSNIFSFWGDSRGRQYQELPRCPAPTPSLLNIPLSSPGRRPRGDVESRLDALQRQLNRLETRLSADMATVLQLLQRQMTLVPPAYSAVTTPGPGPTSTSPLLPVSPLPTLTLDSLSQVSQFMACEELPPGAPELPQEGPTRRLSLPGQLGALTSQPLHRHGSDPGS
# KCNK3 inh – human KCNK3 channel inhibition, primary screen; 340,000 tested, 0.84% active; CHO-KCNK3 thallium flux, FluxOR fluorescence; hits give low values; B-score at 10 µM; O14649;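 active means B-score under library mean minus 4 SD, starting fluorescence ratio at most library mean plus 5 SD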;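 further: more negative B-score means stronger inhibition of thallium flux through KCNK3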
# KCNQ1 act – human KCNQ1 channel potentiation or activation. P51787. CHO-K1 KCNQ1, thallium flux FluxOR fluorescence; hits give high values. B-score at 10 µM. 310,000 tested, 0.35% active. AID 2648;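 active means fluorescence ratio B-score, a plate-corrected score, at least three library SD, with initial intensity B-score within 5 SD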
#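 Medium – assay buffer, equal DMSO in all wells · Material – CHO-K1 cell line with stable KCNQ1 potassium channel expression · Signal – kinetic FluxOR thallium fluorescence, 10-s 1-Hz baseline, 110-s post-stimulus read · Compound – single concentration per compound, DMSO matched to controls · Schedule – 37 °C overnight plating, 90-min dark dye load, 20-min compound pretreatment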
# KCNQ1 block – blocks the human KCNQ1 potassium channel. CHO-K1 KCNQ1, FluxOR thallium flux fluorescence; hits give high values. 310,000 tested, 1.3% active. AID 2642. B-score at 10 µM;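 active means compounds whose thallium flux B-score, printed positive for inhibition, exceeds three library SD while starting fluorescence stays within three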;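 further: channel opened by potassium depolarization with thallium stimulus after 20 min compound exposure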
# KCC2 sec1 – confirmation of human KCC2 transport modulators. shares compounds with Cl transport mod. HEK293-KCC2, thallium flux, FluoZin2 fluorescence; hits give high values. normalised thallium flux (F/F0 slope) at 10 µM. 3,700 tested, 15% active;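 active means thallium flux slope above the same plate's solvent-only control mean plus 3 SD; inconclusive means the two replicate wells disagree; inactive means no significant difference from solvent-only control wells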
# KCC2 bumet counter – thallium flux persisting under bumetanide in KCC2 cells, counter-screen secondary assay. shares compounds with Cl transport mod. normalized thallium flux at 10 µM. HEK293-KCC2 + bumetanide/ouabain, thallium flux FluoZin2; hits give high values. 3,700 tested, 49% active;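 active means thallium entry rate above the same plate's blocked-transporter control wells by more than 3 SD; inconclusive means the two repeat wells disagree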;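 further: raw slope of fluorescence over initial fluorescence between 10 and 20 s after thallium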
# KCC2 sec2 – confirmation of human KCC2 transport modulators; shares compounds with Cl transport mod; HEK293-KCC2, thallium flux FluoZin2 fluorescence; actives lie on both sides; F/F0 rise rate, 10–20 s post-thallium; normalized thallium flux at 10 µM; 3,700 tested, 23% active; AID 1715;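 active means thallium flux slope more than 3 SD above or below the plate's solvent-only control mean, mostly below; inconclusive means the two repeat wells disagreed; inactive means no significant shift from solvent-only controls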;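 further: raw slope with 0.1% DMSO as baseline and bumetanide as block control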
# HEK293 Tl flux – counter-screen for KCC2 modulators: effect in parental HEK293 cells; 3,700 tested, 46% active; shares compounds with Cl transport mod; thallium flux rate (normalised fluorescence) at 10 µM; AID 1716; thallium flux FluoZin2, ouabain; baseline-ratio fluorescence slope, 10–20 s after thallium;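 active means thallium flux rate significantly above the same plate's solvent-only control wells, beyond their mean plus 3 SD; inconclusive means the two replicate wells gave conflicting results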
# KCC2 retest ouab – KCC2 (human) modulation, ouabain retest; 3,700 tested, 48% active; shares compounds with Cl transport mod; raw Tl+ flux slope (below DMSO = inhibition, above = activation) at 10 µM; HEK293-KCC2, thallium flux FluoZin2 fluorescence; bidirectional: low = inhibitor, high = activator;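 active means thallium flux slope beyond 3 SD from same-plate DMSO control mean in most replicates, usually higher, sometimes lower; inconclusive means repeat tests gave conflicting results; inactive means no significant difference from controls in most replicates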;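 further: slope of initial-normalized fluorescence between seconds 10 and 20 after thallium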
# HEK293 Tl flux2 – parental HEK flux effect, counter-screen 2 | shares compounds with Cl transport mod | HEK293 parental, thallium flux FluoZin-2 fluorescence slope | thallium flux slope at 10 µM | 3,700 tested, 33% active | AID 1718;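 active means thallium flux slope above the same plate's solvent-control mean plus 3 SD in both duplicate wells; inconclusive means duplicate wells that disagreed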;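 further: run without ouabain in cells lacking the KCC2 cotransporter; slope of fluorescence scaled to its starting value between 10 and 20 s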
# Starred values were filed as active, the others as inactive; i = inactive; ? = inconclusive; . = no result given. An excerpt weighted towards active compounds, which were near 4.1% of everything screened.
SMILES,KCNK9 inh,Cl transport mod,hERG rescue,KCNK3 inh,KCNQ1 act,KCNQ1 block,KCC2 sec1,KCC2 bumet counter,KCC2 sec2,HEK293 Tl flux,KCC2 retest ouab,HEK293 Tl flux2
Cc1cc2cc3c(cc2nc1SCc1ccc(C(=O)O)cc1)OCCO3,i,-4.2*,-6,i,i,i,0.0076,0.098*,?,0.036*,0.035*,0.014*
Cc1ccc(Nc2nc3ccccc3c(=O)s2)cc1C,i,17*,-4,i,i,i,0.0072,0.031*,0.043*,0.026*,0.039*,0.028*
CC1(C)CC(=O)C2=C(C1)c1c(ccc3ccccc13)NC2c1ccc(C(=O)O)cc1 (stereo not drawn),i,.,-6,i,i,i,.,.,.,.,.,.
COCCNC(=S)Nc1ccccc1[N+](=O)[O-],i,-0.062,-2,i,i,i,.,.,.,.,.,.
Oc1ccc(/C=N/Nc2nc(N3CCCCCC3)nc(N3CCCCCC3)n2)c(O)c1,i,-0.31,-15,i,i,i,.,.,.,.,.,.
COc1ccc(-c2nc(SC(C)C(=O)c3c(N)n(C)c(=O)n(C)c3=O)n[nH]2)cc1 (stereo not drawn),.,.,.,i,.,.,.,.,.,.,.,.
NNC(=O)c1ccc2ccccc2n1,.,26*,.,i,.,.,0.0072,0.056*,0.042*,0.038*,0.047*,0.023*
Cc1nc2nc(-c3ccc(Cl)cc3)cn2nc1C,i,.,-3,i,i,i,0.0086,0.0057,0.031,0.0087,0.019,0.012
Cc1cc2ccccn2c1C(=O)c1ccncc1,i,-0.15,-6,i,i,i,.,.,.,.,.,.
CC(/C=N/NC(=O)c1ccncc1)=C\c1ccccc1,i,-1.3,-7,i,i,i,.,.,.,.,.,.
CCN(CC)C(=O)C1CC(=O)N(c2ccc(OC)cc2)C1c1ccc(OC)cc1 (stereo not drawn),i,-4.1*,-9,i,i,i,0.0062,0.0057*,0.028,0.0082,0.019,0.011
Cc1oc2cc(O)ccc2c(=O)c1-c1cnn(-c2ccccc2)c1,i,-0.32,-6,i,i,i,.,.,.,.,.,.
O=C(NN=C1CCCCCCC1)c1ccc2ccccc2n1,i,23*,-28,i,i,i,0.0062,0.038*,?,0.026*,0.035*,0.021*
COc1ccc(CCC2CCNCC2)cc1,i,.,-4,i,i,i,.,.,.,.,.,.
CN(C)CCCNC(=O)C(=O)NCC1OCCN1S(=O)(=O)c1cccs1 (stereo not drawn),i,.,-4,i,i,i,.,.,.,.,.,.
COc1ccc(-c2cc(CCCC(=O)NCCc3cc(OC)ccc3OC)no2)cc1,i,-4.7*,-8,i,i,i,0.0071,0.0042,0.031,0.0071,0.017,0.011
CCOc1ccc(CCNC(=O)COC(=O)c2nn(C)c(=O)c3ccccc23)cc1OCC,i,.,-8,i,i,i,.,.,.,.,.,.
CCc1ccc(Nc2nnc(SC3CCOC3=O)s2)cc1 (stereo not drawn),i,-5.3*,-7,i,i,i,0.0064,?,0.023*,0.0068,?,0.01
Cc1cc(C(=O)Nc2nc(-c3ccccn3)cs2)ccc1[N+](=O)[O-],i,2.8,-7,i,i,i,.,.,.,.,.,.
O=C(O)/C(=C\c1ccc(-c2ccc(F)cc2)o1)c1ccccc1,.,-7*,.,i,.,.,0.0073,0.008*,0.031,0.0074,0.016*,0.01
Cc1ccc(OCc2cc(C(=O)N(C)CCc3ccccn3)no2)cn1,i,.,-5,i,i,i,.,.,.,.,.,.
Cc1ccc(-n2nnnc2SCC(=O)NC2CCCc3ccccc32)c(C)c1 (stereo not drawn),i,-0.7,-7,i,i,i,.,.,.,.,.,.
CC(=O)CSc1ncnc2sc3c(c12)CCC3,i,7.1*,-13,i,i,i,0.019,0.024*,0.033,0.014*,0.022*,0.017*
CCc1ccc(-c2cn(C3CCCCC3)c(=S)[nH]2)cc1,i,6*,-9,i,i,i,0.019,0.05*,0.03,0.012*,0.023*,?
O=C(Nc1nnc(-c2cccc(F)c2)s1)Nc1ccccc1F,i,3.8*,-6,i,i,i,0.0064,0.0048,0.031,0.0074,0.02,0.011
SMILES,KCNK9 inh,Cl transport mod,hERG rescue,KCNK3 inh,KCNQ1 act,KCNQ1 block,KCC2 sec1,KCC2 bumet counter,KCC2 sec2,HEK293 Tl flux,KCC2 retest ouab,HEK293 Tl flux2
CCOC(=O)c1cc2ccc3ccccc3c2oc1=O,i,.,-6,i,i,i,.,.,.,.,.,.
CCOC(=O)C(=O)Nc1ccc(Oc2ccccc2)cc1,i,-4*,-1,i,i,i,0.0089,0.0059,0.032,0.0069,0.017*,0.011
Cc1ccc(S(=O)(=O)N(C)CC(O)Cn2c3ccccc3c3ccccc32)cc1 (stereo not drawn),i,0.8,1,i,i,i,.,.,.,.,.,.
Cc1ccccc1C(=O)Nc1nnc(-c2ccc(F)cc2)o1,i,7.3*,-9,i,i,i,0.013*,0.024*,0.034,0.016*,0.029,?
CSCCC(NC(=O)c1ccccc1Cl)C(=O)N1CCCCC1 (stereo not drawn),.,.,.,i,.,.,.,.,.,.,.,.
CCOC(=O)/C(C(N)=NCC(C)C)=C(/O)c1ccccc1,i,0.24,-5,i,i,i,.,.,.,.,.,.
